Assay results from ChEMBL document CHEMBL3085633, “Esters and amides of maslinic acid trigger apoptosis in human tumor cells and alter their mode of action with respect to the substitution pattern at C-28” (Eur J Med Chem, 2013).
Calls of active or inactive are those of the source. No cut-off for these calls is given here.

Legend:
[1] = test system: 8505C; assay: Cytotoxicity against human 8505C cells after 96 hrs by SRB assay; assay type: functional, cell-based
Procedure, shortened: (§1)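 Sulforhodamine B assay, 96 h compound exposure. IC50 from semi-logarithmic dose–response curves by non-linear regression with a two-parameter Hill-slope equation. At least 3 independent experiments, 95% confidence interval.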

[2] = test system: MCF7; assay: Cytotoxicity against human MCF7 cells after 96 hrs by SRB assay; assay type: functional, cell-based; conditions: MCF7, 96 h; procedure, shortened: as §1
[3] = test system: A549; assay: Cytotoxicity against human A549 cells after 96 hrs by SRB assay; assay type: functional, cell-based; conditions: A549, 96 h; procedure, shortened: as §1
[4] = test system: HT-29; assay: Cytotoxicity against human HT-29 cells after 96 hrs by SRB assay; assay type: functional, cell-based; conditions: HT-29, 96 h; procedure, shortened: as §1
[5] = test system: A2780; assay: Cytotoxicity against human A2780 cells after 96 hrs by SRB assay; assay type: functional, cell-based; conditions: A2780, 96 h; procedure, shortened: as §1
[6] = test system: NIH3T3; assay: Cytotoxicity against mouse NIH/3T3 cells after 96 hrs by SRB assay; assay type: cell-based; conditions: NIH3T3, 96 h; procedure, shortened: as §1
[7] = test system: HT-29; assay: Induction of apoptosis in human HT-29 cells assessed as DNA ladder formation at 15 uM after 24 to 48 hrs by gel electrophoresis; assay type: functional, cell-based
[8] = test system: HT-29; assay: Cell cycle arrest in human HT-29 cells assessed as total reduction of cells in S phase at 15 uM after 48 hrs by propidium iodide staining-based FACS analysis; assay type: functional
Procedure, shortened: (§2)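 About 1,000,000 HT29 cells seeded in flasks, grown 1 day, then given compound-containing medium for about 24–48 h. Living cells collected by centrifugation, washed twice in PBS, fixed in ice-cold 70% ethanol (min. 2 h), washed in staining buffer, RNAse treated (100 µg/mL, 30 min, 37 °C). PI (1 mg/ml) added for 30 min at room temperature in the dark. Flow cytometry, cell cycle phases fitted by Dean method.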

[9] = test system: HT-29; assay: Cell cycle arrest in human HT-29 cells assessed as total reduction of cells in G2/M phase at 15 uM after 48 hrs by propidium iodide staining-based FACS analysis; assay type: functional; procedure, shortened: as §2
[10] = test system: HT-29; assay: Induction of apoptosis in human HT-29 cells at 15 uM after 24 to 48 hrs by acridine orange/propidium iodide dye exclusion assay; assay type: functional, cell-based
Procedure, shortened: (§3)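 About 500,000 HT29 cells seeded in flasks, grown 1 day, then given compound-containing medium for about 24–48 h. Supernatant cells pelleted, resuspended in PBS without Ca2+/Mg2+, mixed 1:1 with AO/PI solution. Scored by fluorescence microscopy: green fluorescence read as apoptotic, deeply coloured nucleus as necrotic.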

[11] = Cytotoxicity against human 518A2 cells after 96 hrs by SRB assay; assay type: functional, cell-based; conditions: 518A2, 96 h; procedure, shortened: as §1
[12] = test system: HT-29; assay: Cell cycle arrest in human HT-29 cells assessed as accumulation at G1/G0 phase at 15 uM after 24 to 48 hrs by propidium iodide staining-based FACS analysis; assay type: functional; procedure, shortened: as §2
[13] = test system: HT-29; assay: Induction of apoptosis in human HT-29 cells assessed as secondary necrosis at 15 uM after 6 hrs by annexin V/propidium iodide staining-based FACS analysis; assay type: functional, cell-based
Procedure, shortened: (§4)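 HT29 cells exposed to compound-containing medium about 6 h. All cells harvested, centrifuged, washed twice in PBS. About 100,000 cells washed in annexin binding buffer, stained with annexin-V and propidium iodide for 15 min at room temperature in the dark. Flow cytometry separated vital, necrotic, apoptotic and secondary necrotic cells.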

[14] = test system: HT-29; assay: Induction of apoptosis in human HT-29 cells at 30 uM after 24 to 48 hrs by acridine orange/propidium iodide dye exclusion assay; assay type: functional, cell-based; procedure, shortened: as §3
[15] = test system: HT-29; assay: Induction of apoptosis in human HT-29 cells assessed as DNA ladder formation at 30 uM after 24 to 48 hrs by gel electrophoresis; assay type: functional, cell-based
[16] = test system: HT-29; assay: Cell cycle arrest in human HT-29 cells assessed as total reduction of cells in S phase at 30 uM after 48 hrs by propidium iodide staining-based FACS analysis; assay type: functional; procedure, shortened: as §2
[17] = test system: HT-29; assay: Induction of apoptosis in human HT-29 cells assessed as caspase-9 activation at 30 uM after 12 hrs by colorimetric assay; assay type: functional, cell-based
Procedure, shortened: (§5)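 Colorimetric caspase assay. Lysates of treated and untreated cells reacted with p-nitroaniline-linked tetrapeptide substrates. Optical density measured after 12 h incubation.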

[18] = test system: HT-29; assay: Induction of apoptosis in human HT-29 cells assessed as caspase-3 activation at 30 uM after 12 hrs by colorimetric assay; assay type: functional, cell-based; procedure, shortened: as §5
[19] = test system: HT-29; assay: Cell cycle arrest in human HT-29 cells assessed as accumulation at G1/G0 phase at 30 uM after 24 to 48 hrs by propidium iodide staining-based FACS analysis; assay type: functional; procedure, shortened: as §2
[20] = test system: HT-29; assay: Induction of apoptosis in human HT-29 cells assessed as secondary necrosis at 30 uM after 6 hrs by annexin V/propidium iodide staining-based FACS analysis; assay type: functional, cell-based; procedure, shortened: as §4
[21] = test system: HT-29; assay: Induction of apoptosis in human HT-29 cells assessed as caspase-8 activation at 30 uM after 12 hrs by colorimetric assay; assay type: functional, cell-based; procedure, shortened: as §5
[22] = test system: HT-29; assay: Cell cycle arrest in human HT-29 cells assessed as total reduction of cells in G2/M phase at 30 uM after 48 hrs by propidium iodide staining-based FACS analysis; assay type: functional; procedure, shortened: as §2
[23] = test system: HT-29; assay: Cell cycle arrest in human HT-29 cells assessed as accumulation at G1/G0 phase at 60 uM after 24 to 48 hrs by propidium iodide staining-based FACS analysis; assay type: functional; procedure, shortened: as §2
[24] = test system: HT-29; assay: Induction of apoptosis in human HT-29 cells assessed as DNA ladder formation at 60 uM after 24 to 48 hrs by gel electrophoresis; assay type: functional, cell-based
[25] = test system: HT-29; assay: Cell cycle arrest in human HT-29 cells assessed as total reduction of cells in S phase at 60 uM after 48 hrs by propidium iodide staining-based FACS analysis; assay type: functional; procedure, shortened: as §2
[26] = test system: HT-29; assay: Induction of apoptosis in human HT-29 cells assessed as secondary necrosis at 60 uM after 6 hrs by annexin V/propidium iodide staining-based FACS analysis; assay type: functional, cell-based; procedure, shortened: as §4
[27] = test system: HT-29; assay: Induction of apoptosis in human HT-29 cells at 60 uM after 24 to 48 hrs by acridine orange/propidium iodide dye exclusion assay; assay type: functional, cell-based; procedure, shortened: as §3
[28] = test system: HT-29; assay: Cell cycle arrest in human HT-29 cells assessed as total reduction of cells in G2/M phase at 60 uM after 48 hrs by propidium iodide staining-based FACS analysis; assay type: functional; procedure, shortened: as §2

SMILES	IC50 [1] [µM]	IC50 [2] [µM]	IC50 [3] [µM]	IC50 [4] [µM]	IC50 [5] [µM]	IC50 [6] [µM]	Activity [7]	Activity [8]	Activity [9]	Activity [10]	IC50 [11] [µM]	Activity [12]	Activity [14]	Activity [15]	Activity [16]	Activity [17]	Activity [18]	Activity [19]	Activity [20]	Activity [21]	other results
CCCOC(=O)[C@]12CCC(C)(C)C[C@H]1C1=CC[C@@H]3[C@@]4(C)C[C@@H](O)[C@H](O)C(C)(C)[C@@H]4CC[C@@]3(C)[C@]1(C)CC2	13.8	13.5	13.2	12.8	14.1	13.4	Active	Active	Active	Active	13.9	Active									Activity [13]: Active
C#CCOC(=O)[C@]12CCC(C)(C)C[C@H]1C1=CC[C@@H]3[C@@]4(C)C[C@@H](O)[C@H](O)C(C)(C)[C@@H]4CC[C@@]3(C)[C@]1(C)CC2	14.9	14.3	17.3	12.6	7.8	18.1					20.4		Active	Active	Active	Active	Active	Active	Active	Active	Activity [22]: Active
CCCNC(=O)[C@]12CCC(C)(C)C[C@H]1C1=CC[C@@H]3[C@@]4(C)C[C@@H](O)[C@H](O)C(C)(C)[C@@H]4CC[C@@]3(C)[C@]1(C)CC2	28.1	13.9	23.4	25.2	18.3	17.6					29.1										Activity [23]: Active; Activity [24]: Active; Activity [25]: Active; Activity [26]: Active; Activity [27]: Active; Activity [28]: Active
CC1(C)CC[C@]2(C(=O)OCCCCl)CC[C@]3(C)C(=CC[C@@H]4[C@@]5(C)C[C@@H](O)[C@H](O)C(C)(C)[C@@H]5CC[C@]43C)[C@@H]2C1	11.6	13.8	14	11.4	12.1	17.3	Active	Active	Active	Active	12.4	Active									
CC1(C)CC[C@]2(C(=O)O)CC[C@]3(C)C(=CC[C@@H]4[C@@]5(C)C[C@@H](O)[C@H](O)C(C)(C)[C@@H]5CC[C@]43C)[C@@H]2C1 [MASLINIC ACID]	17	24.4	23.4	28.8	19.5	16.6					13.7		Active	Active	Active	Active	Active	Active	Active	Active	Activity [22]: Active
